The text below walks through data of ChEMBL document CHEMBL3797162, “Synthesis and inhibitory evaluation of 3-linked imipramines for the exploration of the S2 site of the human serotonin transporter” (Bioorg Med Chem, 2016).

Type in all cases: cell-based
Experiment [1] has as its target Sodium-dependent serotonin transporter (Homo sapiens, UniProt P31645, I172M). The experiment is described as follows: Inhibition of human SERT I172M mutant expressed in HEK293 MSR cells assessed as [3H]-5-HT uptake preincubated for 30 mins followed addition of [3H]-5HT and compound for 10 mins by micro-scintillation counter. The method in brief:
(§1)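 Cells were transiently transfected (Lipofectamine 2000, 0.2 µg DNA per cm²) and used after 48–60 h. Cells were washed in PBS with Ca/Mg (pH 7.4) and preincubated 30 min with a dilution series. 50–100 nM [3H]5-HT plus inhibitor was then added for 10 min at room temperature.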

Experiment [2] deals with Sodium-dependent serotonin transporter (Homo sapiens, UniProt P31645, I179C). As to the kind of experiment: Inhibition of human SERT I179C mutant expressed in HEK293 MSR cells assessed as [3H]-5-HT uptake preincubated for 30 mins followed addition of [3H]-5HT and compound for 10 mins by micro-scintillation counter. The method in brief: as §1
Experiment [3] concerns the target Sodium-dependent serotonin transporter (Homo sapiens, UniProt P31645, W103A). As to the kind of experiment: Inhibition of human SERT W103A mutant expressed in HEK293 MSR cells assessed as [3H]-5-HT uptake preincubated for 30 mins followed addition of [3H]-5HT and compound for 10 mins by micro-scintillation counter. The method in brief:
as §1

Experiment [4] deals with Sodium-dependent serotonin transporter (Homo sapiens, UniProt P31645). The experiment is described as follows: Inhibition of wild-type human SERT expressed in HEK293 MSR cells assessed as [3H]-5-HT uptake preincubated for 30 mins followed addition of [3H]-5HT and compound for 10 mins by micro-scintillation counter. An outline of the steps:
as §1

Sequence of Sodium-dependent serotonin transporter (Homo sapiens, UniProt P31645) (P31645 whole entry): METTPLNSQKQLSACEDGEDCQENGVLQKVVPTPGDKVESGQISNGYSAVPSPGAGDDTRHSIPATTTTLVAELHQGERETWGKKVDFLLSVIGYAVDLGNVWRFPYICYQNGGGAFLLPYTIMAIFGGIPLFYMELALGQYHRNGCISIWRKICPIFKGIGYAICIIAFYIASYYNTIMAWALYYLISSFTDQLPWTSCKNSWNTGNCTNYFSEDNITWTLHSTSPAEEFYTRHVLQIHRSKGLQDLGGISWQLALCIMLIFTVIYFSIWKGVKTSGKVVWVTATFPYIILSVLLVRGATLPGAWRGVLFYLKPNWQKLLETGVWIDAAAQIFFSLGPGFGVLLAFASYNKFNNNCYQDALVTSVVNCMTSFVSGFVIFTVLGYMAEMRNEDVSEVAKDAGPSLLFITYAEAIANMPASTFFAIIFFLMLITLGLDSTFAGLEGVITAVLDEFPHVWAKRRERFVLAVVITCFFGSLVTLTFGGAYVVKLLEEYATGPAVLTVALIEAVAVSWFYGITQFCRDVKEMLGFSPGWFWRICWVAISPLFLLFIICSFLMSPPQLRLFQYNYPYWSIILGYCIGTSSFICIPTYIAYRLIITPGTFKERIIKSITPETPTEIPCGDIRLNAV
Sequence of Sodium-dependent serotonin transporter (Homo sapiens, UniProt P31645, I179C) (P31645 whole entry I179C): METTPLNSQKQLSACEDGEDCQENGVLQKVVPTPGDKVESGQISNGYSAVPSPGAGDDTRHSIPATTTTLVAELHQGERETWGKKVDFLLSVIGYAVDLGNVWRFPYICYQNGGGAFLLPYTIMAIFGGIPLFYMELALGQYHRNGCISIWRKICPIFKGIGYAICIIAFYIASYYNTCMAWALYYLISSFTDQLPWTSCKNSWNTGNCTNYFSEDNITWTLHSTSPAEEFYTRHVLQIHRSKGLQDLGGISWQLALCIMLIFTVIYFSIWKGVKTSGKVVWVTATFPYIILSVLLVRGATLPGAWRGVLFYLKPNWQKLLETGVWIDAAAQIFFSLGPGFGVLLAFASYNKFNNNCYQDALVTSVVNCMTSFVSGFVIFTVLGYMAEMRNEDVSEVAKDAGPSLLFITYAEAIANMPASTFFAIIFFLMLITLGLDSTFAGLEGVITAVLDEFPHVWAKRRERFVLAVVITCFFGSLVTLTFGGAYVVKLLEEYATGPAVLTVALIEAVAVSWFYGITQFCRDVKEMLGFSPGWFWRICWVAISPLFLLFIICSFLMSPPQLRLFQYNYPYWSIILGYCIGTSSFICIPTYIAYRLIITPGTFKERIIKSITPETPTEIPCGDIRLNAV
Sequence of Sodium-dependent serotonin transporter (Homo sapiens, UniProt P31645, I172M) (P31645 whole entry I172M): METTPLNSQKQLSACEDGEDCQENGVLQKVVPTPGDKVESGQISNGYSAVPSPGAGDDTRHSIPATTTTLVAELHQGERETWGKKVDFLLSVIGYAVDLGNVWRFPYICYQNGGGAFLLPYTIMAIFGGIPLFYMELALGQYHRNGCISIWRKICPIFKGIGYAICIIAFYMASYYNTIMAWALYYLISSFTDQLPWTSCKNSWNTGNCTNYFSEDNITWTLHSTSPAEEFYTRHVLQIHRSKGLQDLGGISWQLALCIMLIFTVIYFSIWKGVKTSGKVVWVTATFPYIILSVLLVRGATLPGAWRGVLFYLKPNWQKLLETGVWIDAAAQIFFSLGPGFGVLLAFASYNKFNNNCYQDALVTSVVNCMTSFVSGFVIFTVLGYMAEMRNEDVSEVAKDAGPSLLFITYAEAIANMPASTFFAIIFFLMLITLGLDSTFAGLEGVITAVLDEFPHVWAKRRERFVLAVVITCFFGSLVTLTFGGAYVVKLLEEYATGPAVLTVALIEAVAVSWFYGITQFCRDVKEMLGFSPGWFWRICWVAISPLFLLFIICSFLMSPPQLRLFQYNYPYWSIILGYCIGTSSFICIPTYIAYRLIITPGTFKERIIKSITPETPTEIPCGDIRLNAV
Sequence of Sodium-dependent serotonin transporter (Homo sapiens, UniProt P31645, W103A) (P31645 whole entry W103A): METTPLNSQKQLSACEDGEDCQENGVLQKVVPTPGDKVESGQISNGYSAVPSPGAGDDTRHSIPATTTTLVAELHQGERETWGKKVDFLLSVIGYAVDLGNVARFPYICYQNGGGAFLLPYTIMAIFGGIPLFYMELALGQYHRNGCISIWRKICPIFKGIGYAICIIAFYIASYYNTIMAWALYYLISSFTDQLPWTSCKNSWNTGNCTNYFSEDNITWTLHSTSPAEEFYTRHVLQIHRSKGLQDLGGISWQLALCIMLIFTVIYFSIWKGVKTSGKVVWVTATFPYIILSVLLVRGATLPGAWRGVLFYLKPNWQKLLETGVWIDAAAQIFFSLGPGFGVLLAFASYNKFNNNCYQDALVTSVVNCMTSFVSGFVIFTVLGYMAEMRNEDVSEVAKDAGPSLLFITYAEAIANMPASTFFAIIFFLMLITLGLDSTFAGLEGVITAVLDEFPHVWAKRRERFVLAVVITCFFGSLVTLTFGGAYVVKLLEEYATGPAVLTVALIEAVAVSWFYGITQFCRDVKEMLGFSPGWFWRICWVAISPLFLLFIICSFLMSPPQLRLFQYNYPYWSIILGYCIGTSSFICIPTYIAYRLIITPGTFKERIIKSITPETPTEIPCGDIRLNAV

For `CN(C)CCCN1c2ccccc2CCc2ccc(C#CCO)cc21`, the results for the Ki in experiment [1], in experiment [2] and in experiment [4] were 2.6 µM, 0.035 µM and 0.15 µM, respectively. Besides, the IC50 in experiment [3] was determined as 0.06 µM.
For `CN(C)CCCN1c2ccccc2CCc2ccc(C#CCOCc3cccc4ccccc34)cc21` the same measures were 5.4 µM, 0.28 µM, 0.59 µM and 0.34 µM.
For `C#Cc1ccc2c(c1)N(CCCN(C)C)c1ccccc1CC2`, the Ki in experiment [1] worked out at 2.4 µM; in experiment [2], 0.027 µM; in experiment [4] it was 0.22 µM. Further, in experiment [3], the IC50 was determined as 0.04 µM.
Take `CN(C)CCCN1c2ccccc2CCc2ccc(C#CCOCCOCCOc3cccc4ccccc34)cc21`: the figures for the Ki in experiment [1], in experiment [2] and in experiment [4] were 6.4 µM, 0.45 µM and 6.5 µM, respectively. Further, in experiment [3], the IC50 is 0.42 µM.
For `CN(C)CCCN1c2ccccc2CCc2ccc(C#CCOCCOc3cccc4ccccc34)cc21` the same measures were 8 µM, 1.8 µM, 3.5 µM and 4.8 µM.
The corresponding values for `CN(C)CCCN1c2ccccc2CCc2ccc(C#CCOCCCOc3cccc4ccccc34)cc21` are 27 µM, 1.2 µM, 3.5 µM and 0.94 µM.
`CN(C)CCCN1c2ccccc2CCc2ccc(C#CCOCCOc3ccc4ccccc4c3)cc21`: the Ki is 2 µM in experiment [1], 0.64 µM in experiment [2] and 1.5 µM in experiment [4]. In addition, in experiment [3], the IC50 worked out at 0.44 µM.
For `CN(C)CCCN1c2ccccc2CCc2ccc(C#CCOCCCN3c4ccccc4CCc4ccccc43)cc21` the same measures were 16 µM, 1.6 µM, 13 µM and 1.6 µM.
With `CN(C)CCCN1c2ccccc2CCc2ccc(CCCOCCCOCCCN3c4ccccc4CCc4ccccc43)cc21`, the figures for the Ki in experiment [1], in experiment [2] and in experiment [4] were 11 µM, 0.64 µM and 5.9 µM, respectively. In addition, in experiment [3], the IC50 turned out to be 0.84 µM.
The corresponding values for `CN(C)CCCN1c2ccccc2CCc2ccc(CCCOCCCN3c4ccccc4CCc4ccccc43)cc21` are 15 µM, 0.33 µM, 6.3 µM and 0.27 µM.
For `CN(C)CCCN1c2ccccc2CCc2ccc(CCCOCc3cccc4ccccc34)cc21` the same measures were 5 µM, 0.29 µM, 0.62 µM and 0.61 µM.
For `CN(C)CCCN1c2ccccc2CCc2ccc(C#CCOCCOCCSc3cccc4ccccc34)cc21` the same measures were 19 µM, 0.5 µM, 2 µM and 0.56 µM.
`CN(C)CCCN1c2ccccc2CCc2ccc(CCCOCCOCCc3cccc4ccccc34)cc21`: the Ki in experiment [1] is 6.7 µM; in experiment [2], 0.36 µM; in experiment [4] it was 1 µM. Also, the IC50 in experiment [3] was determined as 0.28 µM.
With `CN(C)CCCN1c2ccccc2CCc2ccc(CCCOCCCOc3cccc4ccccc34)cc21`, the Ki was found to be 9.4 µM in experiment [1], 0.62 µM in experiment [2] and 1.2 µM in experiment [4]. Further, in experiment [3], the IC50 was found to be 0.6 µM.
For `CN(C)CCCN1c2ccccc2CCc2ccc(CCCOCCOc3cccc4ccccc34)cc21`, the Ki was 2.7 µM in experiment [1], 0.27 µM in experiment [2] and 0.6 µM in experiment [4]. Moreover, in experiment [3], the IC50 amounted to 0.28 µM.
The corresponding values for `CN(C)CCCN1c2ccccc2CCc2ccc(C#CCOCCOCCc3cccc4ccccc34)cc21` are 5.2 µM, 0.54 µM, 1.1 µM and 0.3 µM.
For the compound `CN(C)CCCN1c2ccccc2CCc2ccc(C#CCOCCCOCCCN3c4ccccc4CCc4ccccc43)cc21`, the Ki was found to be 10 µM in experiment [1], 2.8 µM in experiment [2] and 11 µM in experiment [4]. Moreover, the IC50 in experiment [3] stood at 4.1 µM.
